Assay results from the EternaBench riboswitch data.

Test system: MS2 coat protein
Experiment: apparent Kd, MS2 coat protein; higher = weaker binding; RNA-MaP array; FMN 200 µM where present
In short: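 The apparent Kd comes from binding curves fitted cluster by cluster, filtered, and summarised as a median. Those curves followed SNAP-549-labelled MS2 coat protein from 0.7 or 1.5 nM, doubling to 3 µM, on Illumina sequencing-chip clusters where stalled E. coli RNA polymerase had transcribed the designs, without and then with constant ligand. The buffer was 100 mM Tris-HCl pH 7.5, 80 mM KCl, 4 mM MgCl2, BSA, DTT, yeast tRNA and Tween-20, and green signal was normalised to red-channel RNA signal and control-cluster median Fmax.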

[1] = designed as: OFF switch for flavin mononucleotide, no ligand
[2] = ligand present: flavin mononucleotide, designed as: OFF switch for flavin mononucleotide
[3] = designed as: ON switch for flavin mononucleotide, no ligand
[4] = ligand present: flavin mononucleotide, designed as: ON switch for flavin mononucleotide

Sequence: GAAUACCUAGGAUAUACAUGAGGAUCACCCAUGUUAAUAUUUGCAUAUUCAUCCUCUGGUAGAAGGAGGAAACU
- apparent Kd [1]: 16.1 nM
- apparent Kd [2]: 14.6 nM

Sequence: ACAUACAUUCGAGGAUAUCGGUGAGAAAUCUUUCGAGAAGGCGAUUCAUGAUUUAUUAUCCUGGACAUGAGGAUCACCCAUGUA
- apparent Kd [3]: 78.9 nM
- apparent Kd [4]: 62.8 nM

Sequence: AGAGCGAUAGGAUAUACAUGAGGAUCACCCAUGUUAAAAGUGGAAUCCUUGGACGCAUGUAGAAGGAUUGCGCC
- apparent Kd [1]: 49.7 nM
- apparent Kd [2]: 94.2 nM

Sequence: GGACAUGAGGAUCACCCAUGUUCUCCAGAAGGCCGUACAUUUAAAAGUGGAUGGAUUAGUGUUGCGGAGGAUAUGGAGGUGCAA
- apparent Kd [3]: 77.1 nM
- apparent Kd [4]: 16.7 nM

Sequence: UGUCGGAGCAGAGGAUAUUACAUGAGGAUCACCCAUGUAUGAACCAAUAACUGGAAACAGCAAUGUAAGAAGGCUGCUCCGACA
- apparent Kd [1]: 7.6 nM
- apparent Kd [2]: 42.5 nM

Sequence: UUCUUGGCAGGAUAUGCUUUUUUAGACAUGAGGAUCACCCAUGUGUUUAUUUUUUUUUUUGCAGAAGGGCCUUAAU
- apparent Kd [1]: 16.4 nM
- apparent Kd [2]: 19.5 nM

Sequence: GGUGCGUAUGUGAGGAUAUGCUGGUCCUUGGCUCGGCAGAAGGCACAUGAGGAUCACCCAUGUGGUGUCGUUCC
- apparent Kd [1]: 52.5 nM
- apparent Kd [2]: 222 nM

Sequence: UGUAAGAUGCAGAAGGUGUUAGCUAGAGCUACGACAUGAGGAUCACCCAUGUACUAGAAACAGUACAAGGAUAUGCAUCUUACG
- apparent Kd [3]: 17.5 nM
- apparent Kd [4]: 6.57 nM

Sequence: ACAUGAGGAUCACCCAUGUAUACAUAGGAUAUUGAGGAUCAGGGAUGUUUUACAGGAUAUGUCUACAAGAAGGAUGCAAGUACA
- apparent Kd [3]: 32.7 nM
- apparent Kd [4]: 29.1 nM

Sequence: GUAGCAUACGGAGGAUAUUCAUACCGGAAACGGACAUGAGGAUCACCCAUGUGGCGAAAGCCUUGGGAGAAGGCCGUAUGCUAC
- apparent Kd [3]: 671 nM
- apparent Kd [4]: 21.9 nM

Sequence: AGCAGACGAGGAUAUAGAUUAAAUGACAUGAGGAUCACCCAUGUGAUCGAUCUAUUUUAUUUAGAAGGUGUCUGCU
- apparent Kd [1]: 18.1 nM
- apparent Kd [2]: 32.3 nM

Sequence: GGACGUCACAUGAACAUGAGGAUCACCCAUGUAACUAGACAUGAGGAUAUGGUUCCUAAUUGGAACCAGAAGGCAUGGACGUCC
- apparent Kd [3]: 224 nM
- apparent Kd [4]: 33 nM

Sequence: CGAGCUCGUGUGAGGAUAUACCUAUGGAUACAUAGGUAGAAGGCACAUGAGGAUCACCCAUGUCCUAGAGCUCG
- apparent Kd [1]: 92 nM
- apparent Kd [2]: 679 nM

Sequence: CCGAAUGUCACAGGAUAUGGUCCGGGCUCGGGACCAGAAGGGUGAUCUCACAUGAGGAUCACCCAUGUGUAGGCGUUAGGCUAC
- apparent Kd [3]: 36.7 nM
- apparent Kd [4]: 249 nM

Sequence: GUGAAACAUGAGGAUCACCCAUGUGAGGAUAUGUUUUAGUACUGCUGACAGUACAUCUAUAGAAGGCACAAAGG
- apparent Kd [1]: 26.8 nM
- apparent Kd [2]: 29.9 nM

Sequence: AAAGACAUGGUGCAGGAUAUAUUAAUAGUCACAUGAGGAUCACCCAUGUUCAGAUAUCUGAACGAGUAGAAGGGCGAUGAAAAAA
- apparent Kd [3]: 602 nM
- apparent Kd [4]: 589 nM

Sequence: UGGAUCAUGGGAGGAUAUCCUCAAGAGACAUGAGGAUCACCCAUGUAUUAUAUGCCUCAUGGCAUGGAGAAGGCCCAUGAUCCU
- apparent Kd [3]: 176 nM
- apparent Kd [4]: 161 nM

Sequence: AGUGUUUCGUUGUGACCCAUUCACAUGAGGAUCACCCAUGUAGAGGAUAUAGGUCACCACGGUUCCUAGAAGGCUGCAGGUGUG
- apparent Kd [1]: 5.71 nM
- apparent Kd [2]: 7.3 nM

Sequence: UUGGACAGCUAGAGCUGUUAAGUACAUGAGGAUCACCCAUGUCAGGAUAUCCUUCCGCAAUGCGAGGAGAAGGGACAGGGUCCC
- apparent Kd [1]: 64.7 nM
- apparent Kd [2]: 149 nM

Sequence: UGUCCUUGAGGCUCGGACGUGUCGCCAGAAGGCAAUUUCUGACAUGAGGAUCACCCAUGUCCAAUUGAGGAUAUGGCUGCGUUG
- apparent Kd [3]: 17.3 nM
- apparent Kd [4]: 5.56 nM

Sequence: AUGCGACAUGAGGAUCACCCAUGUGAGGAUAUGGCCUGUUUGGCGUGUGCUGGCUCUGUCAGAAGGCGCGUGGG
- apparent Kd [1]: 103 nM
- apparent Kd [2]: 270 nM

Sequence: AGUGCCCGAGCAGGAUAUCAAUGGUGGUCUGUACGCUGUAAAUUCAACAUGAGGAUCACCCAUGUUGAGAAGGGUUACGGCGCA
- apparent Kd [1]: 8.86 nM
- apparent Kd [2]: 23.9 nM

Sequence: CUUUCGUGAGGAUAUCAGUAGUAAAUAAAUAAAAUUACUACUGAGAAGGCACAUGAGGAUCACCCAUGUUCCUC
- apparent Kd [1]: 23.6 nM
- apparent Kd [2]: 144 nM
